The values below come from ChEMBL document CHEMBL1157032, “Synthesis and antimicrobial activity of novel pyrazolo[3,4-d]pyrimidin derivatives” (2010).

≈ marks a conversion by molar mass, not a printed value. Calls of active or inactive are those of the source. The calls are words filed in the database; no cut-off is given here.

By MIC is commonly meant the lowest concentration that inhibits growth of the organism. Read a high MIC as a less susceptible organism.

Holding throughout (type): functional
Assay [1] has as its system Candida albicans. Briefly: Antimicrobial activity against Candida albicans MTCC 227 at MIC after 48 hrs by agar diffusion method. In a few lines: (§1)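 Fungal spore suspensions in sterile distilled water were adjusted to 10⁶ cfu/mL, and 0.1 mL was spread on Sabouraud dextrose agar. 6 mm wells were filled with 0.1 mL of compound dilution in DMSO (1% DMSO; DMSO-only control). Plates were incubated 48 h at 28 ± 0.2 °C, and inhibition zones were measured in mm. MIC was the lowest concentration completely inhibiting growth.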
For orientation: In agar diffusion tests the substance spreads into inoculated agar from a disc or well.

For assay [2], the system named is Serratia marcescens. Briefly: Antimicrobial activity against Serratia marcescens MTCC 86 after 24 hrs. The following applies: MTCC 86, 24 h. In outline: (§2)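 Agar well diffusion on Mueller Hinton agar seeded with 0.1 mL of a 10⁵ cfu/mL bacterial suspension in 0.85% sterile saline. 6 mm wells received 0.1 mL of each compound dilution in DMSO (1% DMSO; DMSO alone as control). Plates were incubated 24 h at 37 ± 0.5 °C. Read-out was zone of inhibition in mm. MIC was taken as the lowest concentration giving complete growth inhibition.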

For assay [3], the system named is Escherichia coli. In words: Antimicrobial activity against Escherichia coli MTCC 1650 after 24 hrs. Conditions: MTCC 1650, 24 h. In outline:
as §2

For assay [4], the system named is Candida albicans. In words: Antimicrobial activity against Candida albicans MTCC 227 after 48 hrs. The following applies: MTCC 227, 48 h. In a few lines: as §1
For assay [5], the system named is Trichoderma viride. In words: Antimicrobial activity against Trichoderma viride MTCC 167 at MIC after 48 hrs by agar diffusion method. In outline:
as §1

The test system of assay [6] is Aspergillus flavus. In words: Antimicrobial activity against Aspergillus flavus MTCC 2501 at MIC after 48 hrs by agar diffusion method. In a few lines:
as §1

Assay [7] deals with Aspergillus niger. Briefly: Antimicrobial activity against Aspergillus niger MTCC 1781 at MIC after 48 hrs by agar diffusion method. In outline:
as §1

For assay [8], the system named is Serratia marcescens. Briefly: Antimicrobial activity against Serratia marcescens MTCC 86 at MIC after 24 hrs by agar diffusion method. In outline: as §2
The test system of assay [9] is Aspergillus niger. Briefly: Antimicrobial activity against Aspergillus niger MTCC 1781 after 48 hrs. Conditions: MTCC 1781, 48 h. In a few lines:
as §1

Assay [10] deals with Bacillus subtilis. In words: Antimicrobial activity against Bacillus subtilis MTCC 1789 after 24 hrs. The following applies: MTCC 1789, 24 h. In outline: as §2
Assay [11] relates to Trichoderma viride. In words: Antimicrobial activity against Trichoderma viride MTCC 167 after 48 hrs. The following applies: MTCC 167, 48 h. In a few lines: as §1
The subject of assay [12] is Aspergillus flavus. In words: Antimicrobial activity against Aspergillus flavus MTCC 2501 after 48 hrs. The following applies: MTCC 2501, 48 h. In a few lines: as §1
For assay [13], the system named is Penicillium chrysogenum. Briefly: Antimicrobial activity against Penicillium chrysogenum MTCC 1996 at MIC after 48 hrs by agar diffusion method. In a few lines: as §1
Assay [14] deals with Escherichia coli. Briefly: Antimicrobial activity against Escherichia coli MTCC 1650 at MIC after 24 hrs by agar diffusion method. In a few lines:
as §2

Assay [15] deals with Pseudomonas aeruginosa. In words: Antimicrobial activity against Pseudomonas aeruginosa MTCC 2488 after 24 hrs. Conditions: MTCC 2488, 24 h. In a few lines:
as §2

For assay [16], the system named is Proteus vulgaris. Briefly: Antimicrobial activity against Proteus vulgaris MTCC 1771 after 24 hrs. The following applies: MTCC 1771, 24 h. In a few lines:
as §2

Assay [17] has as its system Staphylococcus aureus. In words: Antimicrobial activity against Staphylococcus aureus MTCC 96 at MIC after 24 hrs by agar diffusion method. In outline:
as §2

The test system of assay [18] is Klebsiella pneumoniae. In words: Antimicrobial activity against Klebsiella pneumoniae NCIM 2957 after 24 hrs. The following applies: NCIM 2957, 24 h. In a few lines: as §2
Assay [19] concerns Bacillus subtilis. In words: Antimicrobial activity against Bacillus subtilis MTCC 1789 at MIC after 24 hrs by agar diffusion method. In outline:
as §2

The subject of assay [20] is Priestia megaterium. In words: Antimicrobial activity against Bacillus megaterium MTCC 1684 at MIC after 24 hrs by agar diffusion method. In outline: as §2
For assay [21], the system named is Priestia megaterium. In words: Antimicrobial activity against Bacillus megaterium MTCC 1684 after 24 hrs. The following applies: MTCC 1684, 24 h. In a few lines:
as §2

Assay [22] relates to Staphylococcus aureus. In words: Antimicrobial activity against Staphylococcus aureus MTCC 96 after 24 hrs. The following applies: MTCC 96, 24 h. In outline: as §2
For assay [23], the system named is Penicillium chrysogenum. Briefly: Antimicrobial activity against Penicillium chrysogenum MTCC 1996 after 48 hrs. Conditions: MTCC 1996, 48 h. In outline: as §1
The test system of assay [24] is Klebsiella pneumoniae. Briefly: Antimicrobial activity against Klebsiella pneumoniae NCIM 2957 at MIC after 24 hrs by agar diffusion method. In outline: as §2

On to `Nc1n[nH]c2nc3scc(-c4cc(Cl)c(Cl)cc4O)n3c(=O)c12`, for which the “inhibition zone (IZ)” value in assay [1] came out at 10 mm; in [5] it was 22 mm; in assay [6], 18 mm; in [7], 11 mm; in assay [13], 23 mm; in assay [14], 12 mm. The MIC in assay [2] was found to be 50 µg/mL (≈ 136 µM); in [3], 50 µg/mL (≈ 136 µM); in assay [4], 250 µg/mL (≈ 679 µM); in [9], 250 µg/mL (≈ 679 µM); in assay [10], 50 µg/mL (≈ 136 µM); in assay [11] it was 250 µg/mL (≈ 679 µM). Besides, the MIC in [12] was 250 µg/mL (≈ 679 µM); in [15], 50 µg/mL (≈ 136 µM); in assay [16] it was 50 µg/mL (≈ 136 µM); in assay [18], 50 µg/mL (≈ 136 µM); in assay [21], 50 µg/mL (≈ 136 µM); in assay [22], 50 µg/mL (≈ 136 µM). The MIC in assay [23] was 250 µg/mL (≈ 679 µM). In addition, the “inhibition zone (IZ)” value in assay [8], in assay [17], in [19] and in assay [20] was “inactive” each time.
`Nc1n[nH]c2nc3scc(-c4ccc(Cl)cc4)n3c(=O)c12`: the “inhibition zone (IZ)” value is given as 13 mm in assay [1]; 20 mm in assay [5]; 23 mm in [6]; 12 mm in assay [7]; 21 mm in [8]; 26 mm in assay [13]. The “inhibition zone (IZ)” value was 15 mm in assay [24] and 10 mm in [19]. Moreover, the MIC in [2] worked out at 50 µg/mL (≈ 157 µM); in assay [3], 50 µg/mL (≈ 157 µM); in [4], 250 µg/mL (≈ 787 µM); in assay [9], 250 µg/mL (≈ 787 µM); in assay [10], 50 µg/mL (≈ 157 µM); in [11], 250 µg/mL (≈ 787 µM). Also, the MIC in [12] turned out to be 250 µg/mL (≈ 787 µM); in assay [15] it was 50 µg/mL (≈ 157 µM); in [16], 50 µg/mL (≈ 157 µM); in assay [18] it was 50 µg/mL (≈ 157 µM); in assay [21], 50 µg/mL (≈ 157 µM); in [22] it was 50 µg/mL (≈ 157 µM). This compound returned an MIC in [23] of 250 µg/mL (≈ 787 µM). Further, the “inhibition zone (IZ)” value in assay [14], in assay [17] and in assay [20] was “inactive” each time.
As for `Cc1cc(-c2csc3nc4[nH]nc(N)c4c(=O)n23)c(O)cc1Cl`, the “inhibition zone (IZ)” value in [1] was 17 mm; in [5], 27 mm; in [6] it was 12 mm; in assay [7] it was 9 mm; in assay [13], 32 mm; in [14], 12 mm. Moreover, the MIC worked out at 50 µg/mL (≈ 144 µM) in assay [2]; 50 µg/mL (≈ 144 µM) in assay [3]; 250 µg/mL (≈ 719 µM) in assay [4]; 250 µg/mL (≈ 719 µM) in assay [9]; 50 µg/mL (≈ 144 µM) in assay [10]; 250 µg/mL (≈ 719 µM) in [11]. Further, the MIC came to 250 µg/mL (≈ 719 µM) in [12]; 50 µg/mL (≈ 144 µM) in [15]; 50 µg/mL (≈ 144 µM) in assay [16]; 50 µg/mL (≈ 144 µM) in assay [18]; 50 µg/mL (≈ 144 µM) in assay [21]; 50 µg/mL (≈ 144 µM) in [22]. Besides, the MIC in [23] came to 250 µg/mL (≈ 719 µM). Also, the “inhibition zone (IZ)” value in assay [8], in [17], in [19] and in [20] was “inactive” each time.
For the compound `Nc1n[nH]c2nc3scc(-c4ccccc4O)n3c(=O)c12`, the “inhibition zone (IZ)” value is 18 mm in assay [1]; 20 mm in assay [5]; 10 mm in assay [7]; 16 mm in [8]; 12 mm in assay [17]. Also, the MIC in assay [2] is 50 µg/mL (≈ 167 µM); in assay [3], 50 µg/mL (≈ 167 µM); in assay [4] it was 250 µg/mL (≈ 835 µM); in assay [9], 250 µg/mL (≈ 835 µM); in assay [10] it was 50 µg/mL (≈ 167 µM); in [11] it was 250 µg/mL (≈ 835 µM). Besides, the MIC in assay [12] came out at 250 µg/mL (≈ 835 µM); in [15], 50 µg/mL (≈ 167 µM); in [16], 50 µg/mL (≈ 167 µM); in assay [18] it was 50 µg/mL (≈ 167 µM); in assay [21] it was 50 µg/mL (≈ 167 µM); in assay [22], 50 µg/mL (≈ 167 µM). Besides, the MIC in assay [23] came to 250 µg/mL (≈ 835 µM). Moreover, the “inhibition zone (IZ)” value in assay [6], in [13], in assay [14], in assay [24], in assay [19] and in [20] was “inactive” each time.
